Data as given in ChEMBL document CHEMBL1130418, “Synthesis and evaluation of 6-(dibromomethyl)-5-nitropyrimidines as potential antitumor agents” (J Med Chem, 1997).

Columns and labels:
Mus musculus [1] = species: Mus musculus; experiment: The concentration required to decrease the estimate of the minimum fraction of leukemic cells (L1210) of mice that survived treatment to 50%. * indicates cell proliferation was not slowed down at screen concentration 100 mM; assay type: functional, organism-based
How it was run: (§1)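 Surviving-fraction estimate in L1210 suspension cultures (Fischer's medium) counted daily over 3 days across compound concentrations. The exponential part of each growth curve was extrapolated back to zero time, and the intercept was expressed as a percentage of the initial cell number. The value is the concentration that lowers this minimum surviving fraction to 50%.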

Mus musculus [2] = species: Mus musculus; experiment: Concentration required to decrease the growth rate to 50% of control; cell proliferation was not slowed down at screen concentration 100 mM; assay type: functional, organism-based
How it was run: (§2)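 Antiproliferative assay in L1210 murine leukemia or H.Ep.2 human epidermoid carcinoma cells. Cells were counted over time with compound present. Growth rate is the slope of log cell number versus time as a percentage of the control slope. IC50 is the concentration that lowers the growth rate to 50% of control. Values are usually the mean of two concentration–response determinations.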

Mus musculus [3] = species: Mus musculus; experiment: The initial growth rate of cells in the presence at the screen concentration 100 mM in leukemic cells (L1210) of mice; assay type: functional
Mus musculus [4] = species: Mus musculus; experiment: Concentration required to decrease the growth rate to 50% of control; assay type: functional, organism-based; how it was run: as §2
HEp-2 [5] = experiment: The initial growth rate of cells in the presence at the screen concentration 100 mM in human epidermoid carcinoma cells (H.Ep.2); assay type: functional
How it was run: (§3)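 H.Ep.2 monolayers were seeded at 2×10^4 cells per flask and switched after 1 day to medium containing compound at the single screen concentration. Duplicate flasks were counted on days 1, 2 and 4. The initial slope of log cell number versus time is given as a percentage of the untreated control slope.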

Mus musculus [6] = species: Mus musculus; experiment: The concentration required to decrease the estimate of the minimum fraction of leukemic cells (L1210) of mice that survived treatment to 50%; assay type: functional, organism-based; how it was run: as §1
HEp-2 [7] = experiment: Concentration required to decrease the growth rate to 50% of control on H.Ep.2 cells.; assay type: functional, cell-based; settings: Homo sapiens
HEp-2 [8] = experiment: The concentration required to decrease the estimate of the minimum fraction of human epidermoid carcinoma cells that survived treatment to 50% (H.Ep.2); assay type: functional, cell-based
How it was run: (§4)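 Surviving fraction in H.Ep.2 monolayers exposed to compound from day 1 after seeding, with duplicate flasks counted on days 1, 2 and 4. The exponential growth curve was back-extrapolated to zero time, and the intercept was expressed as a percentage of initial cells. The value is the concentration that lowers this minimum surviving fraction to 50%.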

Mus musculus [9] = experiment: Percent treated to untreated control was measured on Leukemia-bearing mice at the dose of 25 mg/kg; assay type: functional
Mus musculus [10] = experiment: Percent treated to untreated control was measured on Leukemia-bearing mice at the dose of 50 mg/kg; assay type: functional
How it was run: (§5)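 Mice were inoculated with P388 leukemia cells, and compound was injected once daily on days 1–5 after inoculation at doses of 200 down to 6.25 mg/kg/injection. T/C% is the life span of treated mice divided by that of untreated tumor-bearing control mice, ×100.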

Mus musculus [11] = experiment: Percent treated to untreated control was measured on Leukemia-bearing mice at the dose of 100 mg/kg; assay type: functional; how it was run: as §5
Mus musculus [12] = species: Mus musculus; experiment: The initial growth rate of cells in the presence at the screen concentration 10 mM in leukemic cells (L1210) of mice; assay type: functional
Mus musculus [13] = species: Mus musculus; experiment: The concentration required to decrease the estimate of the minimum fraction of leukemic cells (L1210) of mice that survived treatment to 50%; cell proliferation was not slowed down at screen concentration 100 mM; assay type: functional; how it was run: as §1
HEp-2 [14] = experiment: Concentration required to decrease the growth rate to 50% of control on H.Ep.2 cells; cell proliferation was not slowed at the screen concentration 100 mM; assay type: functional, cell-based, Homo sapiens
HEp-2 [15] = experiment: The concentration required to decrease the estimate of the minimum fraction of human epidermoid carcinoma cells that survived treatment to 50% (H.Ep.2); cell proliferation was not slowed down at screen concentration 100 mM; assay type: functional, cell-based; how it was run: as §4
Mus musculus [16] = species: Mus musculus; experiment: The concentration required to decrease the estimate of the minimum fraction of leukemic cells of mice that survived treatment to 50%; no evidence of surviving cell; assay type: functional, organism-based
How it was run: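 Minimum surviving fraction was estimated by back-extrapolating the exponential portion of treated-cell growth curves to zero time, as a percentage of the initial cell number. The value is the concentration that lowers this to 50%.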

Mus musculus [17] = species: Mus musculus; experiment: The concentration required to decrease the estimate of the minimum fraction of leukemic cells of mice that survived treatment to 50% (L1210); no evidence of survivin cell
HEp-2 [18] = experiment: The initial growth rate of cells in the presence at the screen concentration 10 mM in human epidermoid carcinoma cells (H.Ep.2); assay type: functional; how it was run: as §3
Mus musculus [19] = species: Mus musculus; experiment: The concentration required to decrease the estimate of the minimum fraction of leukemic cells (L1210) of mice that survived treatment to 50%; no evidence of surviving cell; assay type: functional, organism-based; how it was run: as §1
Mus musculus [20] = experiment: Percent treated to untreated control was measured on Leukemia-bearing mice at the dose of 12.5 mg/kg; assay type: functional; how it was run: as §5
Mus musculus [21] = experiment: Percent treated to untreated control was measured on Leukemia-bearing mice at the dose of 6.25 mg/kg; assay type: functional; how it was run: as §5
HEp-2 [22] = experiment: The concentration required to decrease the estimate of the minimum fraction of human epidermoid carcinoma cells that survived treatment to 50% (H.Ep.2); cell proliferation was not slowed at the screen concentration 100 mM; assay type: functional, cell-based; how it was run: as §4
Mus musculus [23] = species: Mus musculus; experiment: The concentration required to decrease the estimate of the minimum fraction of leukemic cells (L1210) of mice that survived treatment to 50%; cell proliferation was not slowed at the screen concentration 100 mM; assay type: functional; how it was run: as §1
Mus musculus [24] = species: Mus musculus; experiment: Concentration required to decrease the growth rate to 50% of control; cell proliferation was not slowed at the screen concentration 100 mM; assay type: functional, organism-based; how it was run: as §2
Mus musculus [25] = species: Mus musculus; experiment: Concentration required to decrease the growth rate to 50% of control; cell proliferation was not slowed down at screen concentration 10 mM; assay type: functional, organism-based; how it was run: as §2
Mus musculus [26] = species: Mus musculus; experiment: The concentration required to decrease the estimate of the minimum fraction of leukemic cells (L1210) of mice that survived treatment to 50%. * indicates cell proliferation was not slowed down at screen concentration 10 mM; assay type: functional; how it was run: as §1
Mus musculus [27] = species: Mus musculus; experiment: Concentration required to decrease the growth rate to 50% of control.; cell proliferation was not slowed down at screen concentration 10 mM; assay type: functional, organism-based; how it was run: as §2

SMILES | Control (Mus musculus [3]) | IC50 (Mus musculus [4]) | Control (HEp-2 [5]) | IC50 (Mus musculus [6]) | also measured
Cc1nc(Cl)nc(Cl)c1[N+](=O)[O-] | 104% |  |  |  | IC50 (Mus musculus [1]): Cell proliferation not slowed; IC50 (Mus musculus [2]): Cell proliferation not slowed
CCN(CC)c1nc(OC)nc(C(Br)Br)c1[N+](=O)[O-] | 0% | 5800 nM | 0% | 5600 nM | 
COc1nc(C(Br)Br)c([N+](=O)[O-])c(N2CCOCC2)n1 | 0% | 320 nM | 0% | 560 nM | IC50 (HEp-2 [7]): 1600 nM; IC50 (HEp-2 [8]): 2800 nM; T/C (Mus musculus [9]): 109%; T/C (Mus musculus [10]): 101%; T/C (Mus musculus [11]): 87%
COc1nc(C(Br)Br)c([N+](=O)[O-])c(N2CCCC2)n1 |  | 900 nM |  | 1000 nM | Control (Mus musculus [12]): 0%
COc1nc(CO)c([N+](=O)[O-])c(N2CCOCC2)n1 | 100% |  | 100% |  | IC50 (Mus musculus [13]): Cell proliferation not slowed; IC50 (Mus musculus [2]): Cell proliferation not slowed; IC50 (HEp-2 [14]): Cell proliferation not slowed; IC50 (HEp-2 [15]): Cell proliferation not slowed
CCOc1nc(OCC)c([N+](=O)[O-])c(C(Br)Br)n1 | 0% | 7200 nM |  |  | IC50 (Mus musculus [16]): Not Active
CCOc1nc(C(Br)Br)c([N+](=O)[O-])c(N2CCOCC2)n1 | 13% | 3600 nM |  |  | IC50 (Mus musculus [17]): Not Active
CNc1nc(OC)nc(C(Br)Br)c1[N+](=O)[O-] | 0% | 2300 nM | 0% | 2000 nM | 
COc1nc(C(Br)Br)c([N+](=O)[O-])c(N2CCCCC2)n1 |  | 540 nM |  | 1800 nM | Control (Mus musculus [12]): 0%; Control (HEp-2 [18]): 36%
COc1nc(N)c([N+](=O)[O-])c(C(Br)Br)n1 | 0% | 2000 nM | 0% |  | IC50 (Mus musculus [19]): Not Active; IC50 (HEp-2 [7]): 1600 nM; T/C (Mus musculus [20]): 100%; IC50 (HEp-2 [8]): 3300 nM; T/C (Mus musculus [9]): 91%; T/C (Mus musculus [21]): 104%
COc1nc(C)c([N+](=O)[O-])c(OC)n1 | 104% |  | 90% |  | IC50 (HEp-2 [22]): Cell proliferation not slowed; IC50 (HEp-2 [14]): Cell proliferation not slowed; IC50 (Mus musculus [23]): Cell proliferation not slowed; IC50 (Mus musculus [24]): Cell proliferation not slowed
COc1nc(OC)c([N+](=O)[O-])c(C(Br)Br)n1 | 0% | 1900 nM | 0% |  | IC50 (HEp-2 [7]): 2500 nM; IC50 (HEp-2 [8]): 2700 nM; IC50 (Mus musculus [16]): Not Active
COc1nc(C=P(c2ccccc2)(c2ccccc2)c2ccccc2)c([N+](=O)[O-])c(OC)n1 |  |  |  |  | Control (Mus musculus [12]): 93%; IC50 (Mus musculus [25]): Cell proliferation not slowed; IC50 (Mus musculus [26]): Cell proliferation not slowed
COc1nc(/C=C\N(C)C)c([N+](=O)[O-])c(OC)n1 |  |  |  |  | Control (Mus musculus [12]): 87%; IC50 (Mus musculus [26]): Cell proliferation not slowed; IC50 (Mus musculus [27]): Cell proliferation not slowed
COc1nc(CBr)c([N+](=O)[O-])c(OC)n1 | 0% | 8000 nM | 0% | 25000 nM | 
COc1nc(C=O)c([N+](=O)[O-])c(N(C)C)n1 | 0% | 5900 nM |  | 12000 nM | 
CCCOc1nc(C(Br)Br)c([N+](=O)[O-])c(N2CCOCC2)n1 |  | 2300 nM |  | 6100 nM | Control (Mus musculus [12]): 13%
